Measurements from different studies.
Observed: cell growth or viability

SMILES	cell line	technique	tested at	time	measurement	result
C[C@H]1[C@H](C)CC[C@]2(C(=O)O)CC[C@]3(C)C(=CC[C@@H]4[C@@]5(C)CC[C@H](O)C(C)(C)[C@@H]5CC[C@]43C)[C@H]12	WS1			48 h	IC50	14 µM
CC(=O)OC1c2c(ccc3ccc(=O)oc23)OC(C)(C)C1OC(=O)C(C)(O)C(C)O (stereo not drawn)	HEp-2	WST-1			IC50	11.3 µM
C[C@@H]1O[C@@H](OC[C@H]2O[C@@H](Oc3c(-c4ccc(O)c(O)c4)oc4cc(O)cc(O)c4c3=O)[C@H](O)[C@@H](O)[C@@H]2O)[C@H](O)[C@H](O)[C@H]1O	TZM-bl	MTT		48 h	CC50	> 250 µg/mL
CCCCCCCCCCCCCCCCOP(=O)([O-])OCC[N+](C)(C)C	THP-1			72 h	CC50	> 40 µM
CC[C@H](C)C(=O)O[C@H]1C[C@@H](C)C=C2C=C[C@H](C)[C@H](CC[C@@H]3C[C@@H](O)CC(=O)O3)[C@H]21	SW-620	SRB		72 h	IC50	0.08 µM
C[C@@H]1[C@H](O)[C@@H](C)/C=C/C=C/C=C/C=C/C=C/C=C/C=C/[C@H](O[C@@H]2O[C@H](C)[C@@H](O)[C@H](N)[C@@H]2O)C[C@@H]2O[C@](O)(C[C@@H](O)C[C@@H](O)[C@H](O)CC[C@@H](O)C[C@@H](O)CC(=O)O[C@H]1C)C[C@H](O)[C@H]2C(=O)O	THP-1	MTT		72 h	CC50	3.6 µM
C=C(C)[C@H](CCC(C)(C)O)Cc1c(O)cc(OC)c2c1O[C@H](c1ccc(O)cc1O)CC2=O	MCF7	MTT		48 h	IC50	> 100 µM
C/C(=C\C(=O)OCCCCCCCCC(=O)O)C[C@@H]1OC[C@H](C[C@@H]2O[C@H]2[C@@H](C)[C@H](C)O)[C@@H](O)[C@H]1O	TZM-bl				CC50	> 100 µM
O=[N+]([O-])c1ccc(-c2nc3cccc(O)c3[nH]2)o1	HEp-2	resazurin		72 h	CC50	31.6 µM
C=C(C)C(CC=C(C)C)Cc1c(O)cc(OC)c2c1O[C@H](c1ccc(O)cc1O)CC2=O (single isomer, unassigned; (-))	MCF7	MTT			IC50	23.2 µM
Cc1cccc2nc(-c3ccc([N+](=O)[O-])o3)[nH]c12	HEp-2	resazurin		72 h	CC50	1.7 µM
CC1(C)CC[C@]2(C)CC[C@]3(C)[C@H]4CC=C5[C@@H](CC[C@H](O)C5(C)C)[C@]4(C)CC[C@@]3(C)[C@@H]2C1	HEp-2	WST-1			IC50	48.1 µM
COc1cccc2c1C(=O)c1c(O)c3c(c(O)c1C2=O)C[C@@](O)(C(=O)CO)C[C@@H]3O[C@H]1C[C@H](N)[C@H](O)[C@H](C)O1	MCF7	MTT	25 µM	48 h	viability	16%
Cc1nc(C(CN)NC(=O)C(=O)Nc2ccc3c(c2)OCO3)sc1CO (stereo not drawn)	TZM-bl	MTS		72 h	CC50	≥ 750 µM
CC(=O)O[C@@H]1c2c(ccc3ccc(=O)oc23)OC(C)(C)[C@@H]1OC(=O)C1(C)OC1C (stereo partly drawn)	MCF7	WST-1			IC50	25.1 µM
